Laboratory results published in ChEMBL document CHEMBL4138107, “The discovery of novel, potent ERR-alpha inverse agonists for the treatment of triple negative breast cancer” (Eur J Med Chem, 2017).
Each block holds one molecule with its values, some of them ahead of it. Active and inactive are the calls of the source. No cut-off for these calls is given here.

Legend:
[1] = molecular target: T1, Steroid hormone receptor ERR1 (Homo sapiens, UniProt P11474); experiment: Inverse agonist activity at GAL4-DNA binding domain-fused human ERRalpha ligand binding domain expressed in HEK293 cells assessed as inhibition of transcriptional activity after 48 hrs by luciferase reporter gene assay; format: cell-based
T1 sequence (P11474 whole entry): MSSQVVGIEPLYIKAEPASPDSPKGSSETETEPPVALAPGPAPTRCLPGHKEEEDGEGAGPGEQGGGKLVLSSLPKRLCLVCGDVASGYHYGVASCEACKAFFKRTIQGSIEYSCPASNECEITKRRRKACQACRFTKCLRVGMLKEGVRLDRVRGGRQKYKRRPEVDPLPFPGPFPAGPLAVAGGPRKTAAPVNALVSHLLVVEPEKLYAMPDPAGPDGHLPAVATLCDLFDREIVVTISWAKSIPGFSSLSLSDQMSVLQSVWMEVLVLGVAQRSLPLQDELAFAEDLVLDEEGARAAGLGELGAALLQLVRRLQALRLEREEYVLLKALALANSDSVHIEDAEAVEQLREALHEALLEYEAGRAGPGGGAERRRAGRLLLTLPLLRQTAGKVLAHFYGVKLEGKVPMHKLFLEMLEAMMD
Outline: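 HEK293 cells at 1×10⁵/well in DMEM with 10% FBS, transfected at 70-80% confluency. Per well: 20 ng GAL4-DBD-ERRα-LBD, 20 ng UAS-Luc reporter and 5 ng pRL-TK control. After 6 h at 37°C, vehicle (0.05% DMSO) or compound added for 48 h. Dual-luciferase read-out.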

MDA-MB-231 [2] = experiment: Antitumor activity against human MDA-MB-231 cells xenografted in BALB/c nude mouse assessed as tumor size at 30 mg/kg administered every other day for 28 days measured after 30 days relative to control; format: functional
Outline: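 MDA-MB-231 cells suspended in PBS injected subcutaneously into the right flank of 6-week-old BALB/c nude mice. Once tumors averaged >100 mm³, mice were randomized into groups of 10 and given vehicle, test compound or cyclophosphamide 30 mg/kg, dosed every other day. Mice were weighed 3 times weekly. Tumor volume = length × width² × 0.5 and was compared with the vehicle group.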

MDA-MB-231 [3] = experiment: Antiproliferative activity against ER deficient human MDA-MB-231 cells after 48 hrs by CCK-8 assay; format: functional, cell-based; details: MDA-MB-231, 48 h
Outline: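 Cells seeded in 96-well plates and cultured overnight, then exposed to a range of compound concentrations for 48 h. CCK-8 reagent added and incubated 2 h at 37°C. Read-out is optical density at 450 nm. MDA-MB-231 maintained in L-15 with 10% FBS, L-glutamine, sodium pyruvate, pen/strep at 37°C, 5% CO2.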

MDA-MB-435 = experiment: Antiproliferative activity against ER deficient human MDA-MB-435 cells after 48 hrs by CCK-8 assay; format: functional, cell-based; details: MDA-MB-435, 48 h
T47D = experiment: Antiproliferative activity against human T47D cells harboring ER after 48 hrs by CCK-8 assay; format: functional, cell-based
MCF7 = experiment: Antiproliferative activity against human MCF7 cells harboring ER after 48 hrs by CCK-8 assay; format: functional, cell-based; details: MCF7, 48 h
HeLa = experiment: Antiproliferative activity against human HeLa cells after 48 hrs by CCK-8 assay; format: functional, cell-based
PC-3 = experiment: Antiproliferative activity against human PC3 cells after 48 hrs by CCK-8 assay; format: functional, cell-based; details: PC-3, 48 h
LNCaP = experiment: Antiproliferative activity against human LNCAP cells after 48 hrs by CCK-8 assay; format: functional, cell-based
A549 = experiment: Antiproliferative activity against human A549 cells after 48 hrs by CCK-8 assay; format: functional, cell-based; details: A549, 48 h
MDA-MB-231 [4] = experiment: Inhibition of cell migration in human MDA-MB-231 cells […] by crystal violet staining-based transwell assay; format: functional
MDA-MB-231 [5] = experiment: Induction of ROS generation in human MDA-MB-231 cells after 24 hrs by DCFH-DA staining based fluorescence assay; format: functional, cell-based
Outline: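 MDA-MB-231 cells in 96-well plates pretreated with 1-30 µmol/l compound for 24 h at 37 °C. Then loaded with DCFH-DA (10 µmol/l) for 30 min. Fluorescence read at ex 488/em 535 nm on a plate reader and expressed relative to untreated cells. Mean ± SEM, n=4.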

[6] = molecular target: T2, Steroid hormone receptor ERR1 (Homo sapiens) (UniProt P11474); experiment: Inverse agonist activity at ERRalpha in human MDA-MB-231 cells assessed as down regulation of PGC-1alpha mRNA expression at 5 to 10 uM after 48 hrs by qRT-PCR analysis; format: cell-based
T2 sequence (whole entry): T1 sequence (P11474 whole entry)
Outline: (§1)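 MDA-MB-231 cells in 6-well plates at […]. Exposed to vehicle (DMSO) or compound for 48 h, then mRNA of ERRα target genes (PGC-1α, PDK4, osteopontin/SPP1, pS2/TFF1) quantified by real-time RT-PCR. Mean ± S.E.M. of three independent experiments.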

[7] = molecular target: T2, Steroid hormone receptor ERR1 (Homo sapiens); experiment: Inverse agonist activity at ERRalpha in human MDA-MB-231 cells assessed as down regulation of PDK4 mRNA expression at 5 to 10 uM after 48 hrs by qRT-PCR analysis; format: cell-based; outline: as §1
[8] = molecular target: T2, Steroid hormone receptor ERR1 (Homo sapiens); experiment: Inverse agonist activity at ERRalpha in human MDA-MB-231 cells assessed as down regulation of osteopontin mRNA expression at 5 to 10 uM after 48 hrs by qRT-PCR analysis; format: cell-based; outline: as §1
[9] = molecular target: T2, Steroid hormone receptor ERR1 (Homo sapiens); experiment: Inverse agonist activity at ERRalpha in human MDA-MB-231 cells assessed as down regulation of pS2 mRNA expression at 5 to 10 uM after 48 hrs by qRT-PCR analysis; format: cell-based; outline: as §1
[10] = molecular target: T2, Steroid hormone receptor ERR1 (Homo sapiens); experiment: (§2) Inhibition of fluorescein-labeled PGC-1alpha binding to GAL4-DNA binding domain-fused human ERRalpha ligand binding domain expressed in HEK293 cells in presence of terbium chelate by TR-FRET assay; format: cell-based
[11] = molecular target: T1, Steroid hormone receptor ERR1; experiment: as §2; format: cell-based
MDA-MB-231 [12] = experiment: Antitumor activity against human MDA-MB-231 cells xenografted in BALB/c nude mouse assessed as tumor volume at 30 mg/kg administered every other day for 28 days and measured after 30 days (reference value: 1500 mm3); format: functional
MDA-MB-231 [13] = experiment: Effect on steady state ERRalpha mRNA expression in human MDA-MB-231 cells at 5 to 10 uM after 48 hrs by qRT-PCR analysis; format: ADME, cell-based; details: mda-mb-231, 48 h
MDA-MB-231 [14] = experiment: Antitumor activity against human MDA-MB-231 cells xenografted in BALB/c nude mouse assessed as reduction in tumor growth at 30 to 100 mg/kg administered every other day […]; format: functional, organism-based
MDA-MB-231 [15] = experiment: Cell migration rate in human MDA-MB-231 cells at 5 uM after 48 hrs by crystal violet staining-based transwell assay relative to control; details: MDA-MB-231, 48 h
MDA-MB-231 [16] = experiment: Cell migration rate in human MDA-MB-231 cells at 10 uM after 48 hrs by crystal violet staining-based transwell assay relative to control; details: MDA-MB-231, 48 h
MDA-MB-231 [17] = experiment: Cell migration rate in human MDA-MB-231 cells at 20 uM after 48 hrs by crystal violet staining-based transwell assay relative to control; details: MDA-MB-231, 48 h
MDA-MB-231 [18] = experiment: Induction of apoptosis in human in human MDA-MB-231 cells at 10 uM after 48 hrs by Annexin V-FITC staining based fluorescence microscopic analysis

IC50 [1]: 3.04 µM
SMILES: CCOc1cc(NS(C)(=O)=O)c(OCC)cc1CNC(=O)Nc1ccc(OCC)c(C(=O)Nc2ccc(C)cc2)c1

IC50 [1]: 21.1 µM
SMILES: CCOc1cc(NS(C)(=O)=O)c(OCC)cc1CNC(=O)Nc1ccccc1

IC50 [1]: 3.81 µM
SMILES: CCOc1cc(NS(C)(=O)=O)c(OCC)cc1CNC(=O)Nc1ccc(OCC)c(C(=O)NCc2ccccc2)c1

IC50 [1]: 4.06 µM
SMILES: CCOc1cc(NS(C)(=O)=O)c(OCC)cc1CNC(=O)Nc1ccc(OCc2ccccc2)c(C(=O)OC)c1

IC50 [1]: 3.72 µM
SMILES: CCOc1cc(NS(C)(=O)=O)c(OCC)cc1CNC(=O)Nc1ccc(OCC)c(C(=O)Nc2ccccc2)c1

SMILES: O=P1(N(CCCl)CCCl)NCCCO1 (centres undefined) [CYCLOPHOSPHAMIDE ANHYDROUS]
Activity (MDA-MB-231 [2]): 50.1%

IC50 [1]: 3.43 µM
SMILES: CCCCOc1ccc(NC(=O)NCc2cc(OCC)c(NS(C)(=O)=O)cc2OCC)cc1C(=O)OC

IC50 [1]: 1.9 µM
IC50 (MDA-MB-231 [3]): 1.46 µM
IC50 (MDA-MB-435): 2.53 µM
IC50 (T47D): 8.31 µM
IC50 (MCF7): 14.1 µM
IC50 (HeLa): 6.25 µM
IC50 (PC-3): 5.01 µM
IC50 (LNCaP): 11.4 µM
IC50 (A549): 4.84 µM
Activity [6]: Active
Activity [7]: Active
Activity [8]: Active
Activity [9]: Active
inhibition [10]: Dose-dependent effect
IC50 [11]: 0.61 µM
SMILES: CCOc1cc(NS(C)(=O)=O)c(OCC)cc1CNC(=O)Nc1ccc(OCC)c(C(=O)NCc2ccc(OC)cc2)c1
inhibition (MDA-MB-231 [4]): Dose-dependent effect
Activity (MDA-MB-231 [5]): Active
Activity (MDA-MB-231 [2]): 40.9%
Activity (MDA-MB-231 [12]): 720 mm3
Activity (MDA-MB-231 [13]): Non-Toxic
TGI (MDA-MB-231 [14]): Active
migration rate % at 5 µM (MDA-MB-231 [15]): 53.2%
migration rate % at 10 µM (MDA-MB-231 [16]): 39.3%
migration rate % at 20 µM (MDA-MB-231 [17]): 17.8%
Activity (MDA-MB-231 [18]): Active

IC50 [1]: 3.48 µM
SMILES: CCOc1cc(NS(C)(=O)=O)c(OCC)cc1CNC(=O)Nc1ccc(OCC)c(C(=O)NC(C)C)c1

IC50 [1]: 4.23 µM
SMILES: CCOc1cc(NS(C)(=O)=O)c(OCC)cc1CNC(=O)Nc1ccc(OCC)c(C(=O)Nc2cccc(OC)c2)c1
